Source: ChEMBL document CHEMBL1136166, “The imidazo[2,1-a]isoindole system. A new skeletal basis for antiplasmodial compounds” (Bioorg Med Chem Lett, 2003)
pIC50: −log10 of the molar value. In brackets after ≈: the same amount, converted by molar mass. Several values for one entry are separate records, joined by “and”; a condition that tells them apart may be missing. Equal entries are not always repeated.

Columns and labels:
[1] = test system: Plasmodium falciparum; assay: Antiplasmodial potency relative to chloroquine; assay type: functional
Summary of the method: (§1)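 P. falciparum F32-Tanzania (chloroquine-sensitive) cultured per Trager-Jensen in glucose-enriched RPMI 1640 with 10% human serum, 37 °C, candle jar. Human O+ red cells at 5% haematocrit, 1% parasitaemia. After 24 h, medium replaced with drug-containing medium (final DMSO ≤0.1%) and incubated a further 48 h. Parasitaemia counted on blood smears; IC50 read graphically from % inhibition vs concentration. Triplicate. Index = IC50 chloroquine/IC50 compound ×100.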

[2] = test system: Plasmodium falciparum; assay: In vitro inhibitory concentration against Plasmodium falciparum F32; assay type: functional, organism-based; summary of the method: as §1
[3] = test system: Ferriprotoporphyrin IX; assay: Inhibitory concentration against ferriprotoporphyrin in biomineralisation assay (FBIT); Not active; assay type: functional, Plasmodium falciparum
Summary of the method: (§2)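 Heme biomineralization (FBIT): haemin chloride (0.5 mg/mL stock in DMSO), 0.5 M sodium acetate pH 4.4 and compound solution (10 mg/mL stock) were added in that order, final pH 5–5.2, and incubated at 37 °C for 18–24 h. After centrifugation, the pellet was washed with DMSO and the β-haematin dissolved in 0.1 M NaOH; absorbance read at 405 nm. % inhibition calculated against the solvent control.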

[4] = test system: Ferriprotoporphyrin IX; assay: In vitro inhibitory concentration against ferriprotoporphyrin in biomineralisation assay (FBIT); Not active; assay type: functional, Plasmodium falciparum; summary of the method: as §2
[5] = test system: Ferriprotoporphyrin IX; assay: In vitro inhibitory concentration against ferriprotoporphyrin in biomineralisation assay (FBIT); assay type: functional, Plasmodium falciparum; summary of the method: as §2
[6] = test system: Ferriprotoporphyrin IX; assay: Antiplasmodial potency relative to chloroquine in ferriprotoporphyrin biomineralisation assay; assay type: functional; details: Plasmodium falciparum
[7] = test system: Ferriprotoporphyrin IX; assay: Inhibitory concentration against ferriprotoporphyrin in biomineralisation assay (FBIT); assay type: functional, Plasmodium falciparum; summary of the method: as §2
[8] = test system: Ferriprotoporphyrin IX; assay: Inhibitory concentration against ferriprotoporphyrin in biomineralisation (FBIT); assay type: functional, Plasmodium falciparum; summary of the method: as §2

Row | Compound | Index [1] [%] | IC50 [2] | further results
1 | COc1cc(CC(=O)c2ccccc2C(=O)N2CCCCC2)cc(OC)c1OC | <0.1 | 100 µg/mL and > 100 µM | –
2 | COc1ccc(Cc2nn(C)c(=O)c3ccccc23)cc1 | 1.1 | 1 µg/mL and 3.6 µM | IC50 [3]: Not Active; IC50 [4]: Not Active
3 | O=C(Cc1ccc(Cl)cc1)c1ccccc1C(=O)N1CCCCC1 | 0.11 | 12 µg/mL and 35 µM | –
4 | COc1ccc(Cc2nnc(O)c3ccccc23)cc1OC | <0.1 | 95 µg/mL and > 100 µM | –
5 | OC1(Cc2ccc3c(c2)OCO3)c2ccccc2C2=NCCCN21 (stereo unspecified) | <0.1 | 38 µg/mL and 104 µM | –
6 | COc1ccc(Cc2nnc(O)c3ccccc23)cc1 | 1.1 | 1 µg/mL and 3.8 µM | pIC50 [5]: 2.24; Index [6]: 0.5%; IC50 [7]: 1530 µg/mL (≈ 5750 µM)
7 | O=c1[nH]nc(Cc2ccccc2)c2ccccc12 | <0.1 | > 100 µg/mL and > 100 µM | –
8 | COc1ccc(CCc2cc(O)cc(OC)c2C(=O)O)cc1 [ISONOTHOLAENIC ACID] | <0.1 | 16 µg/mL and 53 µM | –
9 | COc1ccc(Cc2nn(C)c(=O)c3ccccc23)cc1OC | <0.1 | 26 µg/mL and 84 µM | –
10 | COc1ccc(CCc2cc(O)cc(OC)c2C(=O)N2CCCCC2)cc1 | 0.25 | 6 µg/mL and 16.3 µM | –
11 | OC1(Cc2ccccc2)c2ccccc2C2=NCCCN21 (stereo unspecified) | 1.1 | 1 µg/mL and 3.6 µM | IC50 [3]: Not Active; IC50 [4]: Not Active
12 | Cn1nc(Cc2ccccc2)c2ccccc2c1=O | 0.2 | 5 µg/mL and 20 µM | –
13 | COc1ccc(CC2(O)c3ccccc3C3=NCCCN32)cc1OC (stereo unspecified) | <0.1 | 32 µg/mL and 104 µM | –
14 | O=C(Cc1ccc2c(c1)OCO2)c1ccccc1C(=O)N1CCCCC1 | <0.1 | > 100 µg/mL and > 100 µM | –
15 | COc1ccc(CC2(O)c3ccccc3C3=NCCN32)cc1 (stereo unspecified) | 100 | 0.017 µg/mL and 40 nM | IC50 [3]: Not Active; IC50 [4]: Not Active
16 | OC1(Cc2ccc(Cl)cc2)c2ccccc2C2=NCCCN21 (stereo unspecified) | 0.3 | 3.6 µg/mL and 11.5 µM | –
17 | Cn1nc(Cc2ccc(Cl)cc2)c2ccccc2c1=O | <0.1 | 15 µg/mL and 52.8 µM | –
18 | COc1ccc(C(=O)C(=O)c2ccccc2C(=O)N2CCCCC2)cc1 | <0.1 | 17 µg/mL and 48 µM | –
19 | COc1ccc(CC(=O)c2ccccc2C(=O)N2CCCCC2)cc1OC | <0.1 | 36 µg/mL and 98 µM | –

Row | Compound | Index [1] [%] | IC50 [2] | further results
20 | COc1ccc(C(=O)C(=O)c2ccccc2C(=O)N2CCCCC2)cc1OC | <0.1 | 32 µg/mL and 84 µM | –
21 | COc1cc(CC2(O)c3ccccc3C3=NCCCN32)cc(OC)c1OC (stereo unspecified) | 0.2 | 5.2 µg/mL and 16.1 µM | –
22 | Cn1nc(Cc2ccc3c(c2)OCO3)c2ccccc2c1=O | 0.4 | 3.8 µg/mL and 11 µM | –
23 | COc1cc(CC2(O)c3ccccc3C3=NCCN32)cc(OC)c1OC (stereo unspecified) | 57 | 0.022 µg/mL and 70 nM | pIC50 [5]: 2.76; Index [6]: 1.6%; IC50 [7]: 590 µg/mL (≈ 1660 µM)
24 | COc1cc(Cc2nn(C)c(=O)c3ccccc23)cc(OC)c1OC | <0.1 | 32 µg/mL and > 100 µM | –
25 | CCN(CC)CCCC(C)Nc1ccnc2cc(Cl)ccc12 (stereo unspecified) [CHLOROQUINE] | – | – | pIC50 [5]: 4.55; IC50 [7]: 8.5 µg/mL (≈ 26.6 µM)
26 | COc1cc(Cc2nnc(O)c3ccccc23)cc(OC)c1OC | <0.01 | > 100 µg/mL and > 100 µM | –
27 | O=C(C(=O)c1ccccc1C(=O)N1CCCCC1)c1ccc2c(c1)OCO2 | 0.2 | 8.5 µg/mL and 20.7 µM | –
28 | COc1cc(C(=O)C(=O)c2ccccc2C(=O)N2CCCCC2)cc(OC)c1OC | <0.1 | 30 µg/mL and 82 µM | –
29 | Oc1nnc(Cc2ccc3c(c2)OCO3)c2ccccc12 | <0.01 | > 100 µg/mL and > 100 µM | –
30 | Oc1nnc(Cc2ccc(Cl)cc2)c2ccccc12 | 0.18 | 6 µg/mL and 22 µM | –
31 | COc1ccc(CC2(O)c3ccccc3C3=NCCN32)cc1OC (stereo unspecified) | 0.4 | 4.9 µg/mL and 9.3 µM | –
32 | COc1ccc(CC2(O)c3ccccc3C3=NCCCN32)cc1 (stereo unspecified) | 0.5 | 2.3 µg/mL and 7.5 µM | –
33 | COc1ccc(CC(=O)c2ccccc2C(=O)N2CCCCC2)cc1 | <0.1 | > 100 µg/mL and > 100 µM | –
34 | OC1(Cc2ccc3c(c2)OCO3)c2ccccc2C2=NCCN21 (stereo unspecified) | 21 | 0.067 µg/mL and 190 nM | –
35 | C=C[C@H]1CN2CC[C@H]1C[C@H]2[C@H](O)c1ccnc2ccc(OC)cc12 [QUININE] | – | – | pIC50 [5]: 3.60; Index [6]: 11%; IC50 [8]: 80 µg/mL (≈ 247 µM)
36 | OC1(Cc2ccccc2)c2ccccc2C2=NCCN21 (stereo unspecified) | 0.4 | 2.5 µg/mL and 9.5 µM | –
37 | OC1(Cc2ccc(Cl)cc2)c2ccccc2C2=NCCN21 (stereo unspecified) | 36 | 0.036 µg/mL and 110 nM | IC50 [3]: Not Active; IC50 [4]: Not Active
38 | O=C(C(=O)c1ccccc1C(=O)N1CCCCC1)c1ccc(Cl)cc1 | 0.12 | 12 µg/mL and 33.8 µM | –
